# The source made the active and inactive calls. The calls are words filed in the database; no cut-off is given here.
# How the values were obtained:
# [1] = target: T1, P2X purinoceptor 1 (Homo sapiens) (UniProt P51575); test: Antagonist activity at human P2X1R transfected in CHO-K1 cells at 30 uM preincubated for 30 mins followed by alpha,beta-meATP addition by […] based assay relative to control; format: cell-based; parameters: scale not given: the % may be the effect or the level left
# T1 sequence (whole entry): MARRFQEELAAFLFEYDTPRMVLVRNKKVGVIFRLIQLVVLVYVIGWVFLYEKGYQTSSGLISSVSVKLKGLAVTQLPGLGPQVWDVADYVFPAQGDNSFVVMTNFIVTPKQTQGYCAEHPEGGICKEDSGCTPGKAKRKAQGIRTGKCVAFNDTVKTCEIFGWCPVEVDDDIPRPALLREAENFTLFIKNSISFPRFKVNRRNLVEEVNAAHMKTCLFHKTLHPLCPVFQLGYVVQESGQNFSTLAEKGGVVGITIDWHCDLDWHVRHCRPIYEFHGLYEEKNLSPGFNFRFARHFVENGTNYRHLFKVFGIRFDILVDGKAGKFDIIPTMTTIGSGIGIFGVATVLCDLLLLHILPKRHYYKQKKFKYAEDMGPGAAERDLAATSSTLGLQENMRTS
# [2] = target: P2X2/P2X3 heterotrimeric receptor (Homo sapiens) (UniProt Q9UBL9+P56373); test: Antagonist activity at human P2X2/3R transfected in CHO-K1 cells at 30 uM preincubated for 30 mins followed by alpha,beta-meATP addition by fluorescence based assay relative to control; format: cell-based; parameters: scale not given: the % may be the effect or the level left
# [3] = target: T2, P2X purinoceptor 3 (Homo sapiens) (UniProt P56373); test: Antagonist activity at human P2X3R transfected in CHO-K1 cells at 30 uM preincubated for 30 mins followed by alpha,beta-meATP addition by fluorescence based assay relative to control; format: cell-based; parameters: scale not given: the % may be the effect or the level left
# T2 sequence (whole entry): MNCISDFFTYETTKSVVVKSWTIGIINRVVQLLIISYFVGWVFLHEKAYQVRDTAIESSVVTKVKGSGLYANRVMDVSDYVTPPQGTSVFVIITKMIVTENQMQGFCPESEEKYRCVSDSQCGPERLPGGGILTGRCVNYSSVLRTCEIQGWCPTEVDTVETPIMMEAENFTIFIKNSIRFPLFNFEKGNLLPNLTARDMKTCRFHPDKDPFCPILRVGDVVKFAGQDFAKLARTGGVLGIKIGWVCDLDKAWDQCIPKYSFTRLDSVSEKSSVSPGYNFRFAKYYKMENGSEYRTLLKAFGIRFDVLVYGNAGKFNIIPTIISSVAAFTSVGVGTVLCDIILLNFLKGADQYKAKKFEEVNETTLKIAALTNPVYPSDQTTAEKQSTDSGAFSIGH
# [4] = Effect on locomotor activity in C57B/6 mouse model of middle cerebral artery occlusion at 1.5 to 3 mg/kg/day measured over 4 weeks after stroke by open field test; format: toxicity, organism-based; conditions: in vivo, 672 h, dose 1.5-3 mg/kg/day
# Summary of the method: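 C57B/6 mice underwent MCAO and received a subcutaneous Alzet minipump (vehicle 1× PBS) at reperfusion, delivering compound for 3 days. Open-field test: 10 min exploration of a 16″ acrylic box at several time points; total beam breaks recorded. Mean ± S.D.; n = 8–15/group, both sexes.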
# Mus musculus [5] = test: Improvement in learning and memory in C57B/6 mouse model of middle cerebral artery occlusion at 3 mg/kg measured after 4 weeks post stroke by NORT; format: functional, organism-based
# Summary of the method: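 Middle-aged C57B/6 mice (both sexes) underwent MCAO and received a 3-day subcutaneous minipump infusion from reperfusion (vehicle PBS). NORT was run 4 weeks post-stroke: 1 h acclimatisation, 10 min habituation, 10 min trial with two identical objects, then a test 24 h later with one novel object. Discrimination index = (TN − TF)/(TN + TF). One-way ANOVA with Tukey; n = 5–11/group.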
# Mus musculus [6] = test: Neuroprotective activity in Wild type C57B/6 mouse model of middle cerebral artery occlusion assessed as reduction in infract damage at […] administered for 3 days by TTC staining based assay; format: functional, organism-based; conditions: time 3.0 day
# MDM [7] = test: Inhibition of ATP-induced calcium influx in human monocytes derived macrophages preincubated for 15 mins followed by ATP addition and measured upto 4 mins by laser scanning confocal microscopic analysis; format: functional, cell-based; conditions: dose 0.6-3 µM, time <= 19.0 min, DDE = dose-dependent effect
# Summary of the method: (§1)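 Monocytes matured into macrophages with GM-CSF (5 ng/mL) for 5–7 days, then seeded 10^4 cells/dish for ≥24 h. Calbryte 590 AM loaded for 60 min in HBSS/HEPES. Cells pretreated 15 min with 0–3 μM compound, then 50 μM ATP added; confocal images taken every 6 s for up to 4 min. Read-out is peak cytosolic Ca2+ amplitude (F/F0). Mean ± SEM; ANOVA with Tukey.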
# D(3) dopamine receptor = D(3) dopamine receptor (Homo sapiens, UniProt P35462); test: Binding affinity to human D3 dopamine receptor
# Summary of the method: (§2)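 Off-target radioligand binding was run by the NIMH Psychoactive Drug Screening Program across 45 receptors, channels and transporters. Ki in nM, given as mean ± SEM.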
# Mus musculus [8] = test: Neuroprotective activity in Wild type C57B/6 mouse model of middle cerebral artery occlusion assessed as reduction in cortical infract volume at […] administered for 3 days; format: functional, organism-based; conditions: time 3.0 day
# MDM [9] = test: Inhibition of ATP-induced calcium influx in human monocytes derived macrophages assessed as decrease in calcium altitude at 0.6 uM preincubated for 15 mins followed by ATP addition and measured upto 4 mins by laser scanning confocal microscopic analysis; format: functional, cell-based; conditions: time <= 19.0 min; summary of the method: as §1
# Mus musculus [10] = test: Neuroprotective activity in Wild type C57B/6 mouse model of middle cerebral artery occlusion assessed as reduction in hemispheric infract size at 0.5 to 3 mg/kg/day administered for 3 days; format: functional, organism-based; conditions: dose 0.5-3 mg/kg/day, time 3.0 day
# Summary of the method: (§3)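 C57B/6 mice (8–12-week-old males; 12–13-month-old mice in one study) underwent MCAO (filament, laser Doppler confirmation, 37 °C). At reperfusion a subcutaneous Alzet pump was implanted, giving 0.5–3.0 or 5.0 mg/kg/day for 3 days; vehicle was PBS. At day 3, TTC-stained coronal sections were scored blind, with edema-corrected (Swanson) infarct volume as % of contralateral. Mean ± S.D.; n = 5–6.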
# Mus musculus [11] = test: Neuroprotective activity in Wild type C57B/6 mouse model of middle cerebral artery occlusion assessed as reduction in tissue atrophy at […] administered for 3 days measured after 35 days by CV staining based assay; format: functional, organism-based; conditions: time 3.0 day
# [12] = target: T3, 5-hydroxytryptamine receptor 2C (Homo sapiens, UniProt P28335); test: Binding affinity to human 5HT2C serotonin receptor; summary of the method: as §2
# T3 sequence (P28335 whole entry): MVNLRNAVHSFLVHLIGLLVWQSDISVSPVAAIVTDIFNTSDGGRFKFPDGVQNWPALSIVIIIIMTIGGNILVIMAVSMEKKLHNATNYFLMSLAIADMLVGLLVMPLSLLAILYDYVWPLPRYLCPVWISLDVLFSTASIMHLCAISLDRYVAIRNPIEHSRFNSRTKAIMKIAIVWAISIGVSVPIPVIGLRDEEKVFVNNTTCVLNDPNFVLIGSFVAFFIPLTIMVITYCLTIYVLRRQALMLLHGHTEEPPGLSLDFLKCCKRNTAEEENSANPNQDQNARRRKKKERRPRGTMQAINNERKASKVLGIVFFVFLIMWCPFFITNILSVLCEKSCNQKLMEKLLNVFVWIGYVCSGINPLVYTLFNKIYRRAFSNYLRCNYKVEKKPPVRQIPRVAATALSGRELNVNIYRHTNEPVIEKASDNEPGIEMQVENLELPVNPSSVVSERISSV
# [13] = target: T4, P2X purinoceptor 4 (Homo sapiens) (UniProt Q99571); test: Antagonist activity at human P2X4R transfected in HEK293 cells at 30 uM preincubated for 30 mins followed by CTP addition by fluorescence based assay relative to control; format: cell-based; parameters: scale not given: the % may be the effect or the level left
# T4 sequence (whole entry): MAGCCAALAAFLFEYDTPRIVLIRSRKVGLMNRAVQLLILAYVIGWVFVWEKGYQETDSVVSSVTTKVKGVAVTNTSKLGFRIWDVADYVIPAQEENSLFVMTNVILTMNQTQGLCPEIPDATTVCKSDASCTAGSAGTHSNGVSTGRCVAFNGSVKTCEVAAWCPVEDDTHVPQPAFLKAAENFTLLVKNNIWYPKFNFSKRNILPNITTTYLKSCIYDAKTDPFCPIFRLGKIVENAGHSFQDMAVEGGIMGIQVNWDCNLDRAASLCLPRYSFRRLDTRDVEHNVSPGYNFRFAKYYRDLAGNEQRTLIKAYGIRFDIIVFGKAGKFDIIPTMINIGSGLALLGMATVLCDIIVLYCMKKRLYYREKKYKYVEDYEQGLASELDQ
# P2X purinoceptor 4 [14] = target: T5, P2X purinoceptor 4 (Homo sapiens, UniProt Q99571); test: Antagonist activity at human P2X4R transfected in HEK293 cells preincubated for 30 mins followed by CTP addition by fluorescence based assay; format: cell-based
# T5 sequence (Q99571 whole entry): T4 sequence (whole entry)
# P2X purinoceptor 4 [15] = target: T6, P2X purinoceptor 4 (Rattus norvegicus, UniProt P51577); test: Antagonist activity at rat P2X4R expressed in HEK293 cells preincubated for 2 mins followed by ATP addition and measured after 4 mins; format: cell-based
# T6 sequence (P51577 whole entry): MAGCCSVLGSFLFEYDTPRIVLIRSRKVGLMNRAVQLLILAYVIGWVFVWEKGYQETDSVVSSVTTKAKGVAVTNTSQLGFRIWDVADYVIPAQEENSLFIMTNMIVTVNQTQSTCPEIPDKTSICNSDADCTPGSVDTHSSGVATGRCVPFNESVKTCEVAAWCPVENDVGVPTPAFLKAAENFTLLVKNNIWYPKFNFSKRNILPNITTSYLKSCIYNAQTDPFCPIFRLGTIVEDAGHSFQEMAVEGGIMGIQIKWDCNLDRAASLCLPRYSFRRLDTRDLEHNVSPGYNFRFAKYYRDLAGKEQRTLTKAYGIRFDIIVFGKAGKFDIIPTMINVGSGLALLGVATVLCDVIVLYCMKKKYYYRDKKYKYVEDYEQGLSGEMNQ
# Mus musculus [16] = test: Neuroprotective activity in Wild type C57B/6 mouse model of middle cerebral artery occlusion assessed as reduction in hemispheric infract size at 5 mg/kg/day administered for 3 days; format: functional, organism-based; conditions: time 3.0 day; summary of the method: as §3
# D(3) dopamine receptor, sequence (P35462 whole entry): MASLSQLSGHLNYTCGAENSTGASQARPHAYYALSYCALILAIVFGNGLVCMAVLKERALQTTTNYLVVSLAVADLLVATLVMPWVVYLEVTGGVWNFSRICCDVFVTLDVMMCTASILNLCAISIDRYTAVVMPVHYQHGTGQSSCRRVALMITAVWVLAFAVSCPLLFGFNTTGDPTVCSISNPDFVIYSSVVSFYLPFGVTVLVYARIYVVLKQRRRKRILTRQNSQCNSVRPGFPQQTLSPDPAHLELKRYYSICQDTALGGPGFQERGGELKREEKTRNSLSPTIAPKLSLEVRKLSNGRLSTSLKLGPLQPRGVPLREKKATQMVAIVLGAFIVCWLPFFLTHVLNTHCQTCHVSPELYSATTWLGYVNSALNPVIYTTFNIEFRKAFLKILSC
Structure (SMILES),Activity [1] [%],Activity [2] [%],Activity [3] [%],Activity [13] [%],also measured
Cc1cc(-c2noc(=S)[nH]2)cc(N2C(=O)CC(=O)Nc3c2ccc2ccccc32)c1,16,5,12,–,–
CCN(CC)CC.O=C1CC(=O)N(c2ccnc(-c3noc(=S)[nH]3)c2)c2ccc3ccccc3c2N1,–,–,–,–,Activity [4]: Non-Toxic; Activity (Mus musculus [5]): Active; Activity (Mus musculus [6]): Active; inhibition (MDM [7]): Dde; Ki (D(3) dopamine receptor): 0.00077 µM; Activity (Mus musculus [8]): Active; inhibition (MDM [9]): Active; Activity (Mus musculus [10]): Active; Activity (Mus musculus [11]): Active; Ki [12]: 0.006 µM
CCc1cc2c(c3ccccc13)NC(=O)CC(=O)N2c1cccc(-c2noc(=S)[nH]2)c1,6,10,6,–,–
O=C1CC(=O)N(c2cccc(-c3noc(=S)[nH]3)c2)c2cc(C#Cc3ccccc3)c3ccccc3c2N1,14,5,7,-4,–
CCCCC#Cc1cc2c(c3ccccc13)NC(=O)CC(=O)N2c1cccc(-c2noc(=S)[nH]2)c1,16,1,18,15,–
NCc1ccc2ccc3c(c2c1)NC(=O)CC(=O)N3c1cccc(-c2noc(=S)[nH]2)c1,8,0,9,9,–
O=C1CC(=O)N(c2cccc(-c3noc(=S)[nH]3)c2)c2cc(-c3ccccc3)c3ccccc3c2N1,14,10,11,–,IC50 (P2X purinoceptor 4 [14]): 20.7 µM
O=C1CC(=O)N(c2cccc(-c3noc(=S)[nH]3)c2)c2cc(C#Cc3cccnc3)c3ccccc3c2N1,9,13,9,34,–
CC(=O)NCc1ccc2ccc3c(c2c1)NC(=O)CC(=O)N3c1cccc(-c2noc(=S)[nH]2)c1,26,-5,9,16,–
O=C1CN=C(c2cccc(Br)c2)c2oc3ccccc3c2N1,–,–,–,–,IC50 (P2X purinoceptor 4 [15]): 0.75 µM
O=C1CC(=O)N(c2cncc(-c3noc(=S)[nH]3)c2)c2ccc3ccccc3c2N1,15,25,6,–,–
[N-]=[N+]=NCc1ccc2c3c(ccc2c1)N(c1cccc(-c2noc(=S)[nH]2)c1)C(=O)CC(=O)N3,-5,2,0,–,IC50 (P2X purinoceptor 4 [14]): 21.3 µM
Cc1ccc2c(Br)cc3c(c2c1)NC(=O)CC(=O)N3c1cccc(-c2noc(=S)[nH]2)c1,-2,-5,17,–,IC50 (P2X purinoceptor 4 [14]): 11.8 µM
O=C1CC(=O)N(c2cc(-c3noc(=S)[nH]3)ccn2)c2ccc3ccccc3c2N1,18,-6,18,–,–
Cc1ccc2c3c(ccc2c1)N(c1cccc(-c2noc(=S)[nH]2)c1)C(=O)CC(=O)N3,–,–,–,–,Activity (Mus musculus [16]): Active
[N-]=[N+]=NCc1ccc2ccc3c(c2c1)NC(=O)CC(=O)N3c1cccc(-c2noc(=S)[nH]2)c1,8,4,13,6,–
[N-]=[N+]=NCc1ccc2c(Br)cc3c(c2c1)NC(=O)CC(=O)N3c1cccc(-c2noc(=S)[nH]2)c1,-13,-4,15,8,–
O=C1CC(=O)N(c2cccc(-c3noc(=S)[nH]3)n2)c2ccc3ccccc3c2N1,31,15,17,–,–

# Source: ChEMBL document CHEMBL5104186, “Structure-Activity Relationship and Neuroprotective Activity of 1,5-Dihydro-2H-naphtho[1,2-b][1,4]diazepine-2,4(3H)-diones as P2X4 Receptor Antagonists” (J Med Chem, 2022)
